In ChEMBL document CHEMBL1122526, “Pyridonecarboxylic acids as antibacterial agents. 4. Synthesis and antibacterial activity of 7-(3-amino-1-pyrrolidinyl)-1-ethyl-6-fluoro-1,4 -dihydro-4-oxo-1,8-naphthyridine-3-carboxylic acid and its analogues” (1984):
Converted amounts (≈) assume the structure as drawn.

Experiments:
Type in all cases: functional
[1] = system: Escherichia coli; experiment: In vitro antibacterial activity against Escherichia coli NIHJ JC-2
[2] = system: Pseudomonas aeruginosa; experiment: in vitro antibacterial activity against Pseudomonas aeruginosa Tsuchijima
[3] = system: Staphylococcus aureus; experiment: In vitro for antibacterial activity against Staphylococcus aureus 209P JC-1
[4] = system: Escherichia coli; experiment: Compound was evaluated in vivo for oral antibacterial activity against Escherichia coli P-5101 at a dose of 9E6
How it was run: (§1)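 Mice were given a systemic infection and then treated by the oral route. Challenge doses in cells per mouse were 5 × 10^8 for S. aureus 50774, 9 × 10^6 for E. coli P-5101 and 4 × 10^3 for P. aeruginosa 12. The protective dose is given in mg/kg.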

[5] = system: Pseudomonas aeruginosa; experiment: Compound was evaluated in vivo for oral antibacterial activity iagainst Pseudomonas aeruginosa 12 at a dose of 4E3; how it was run: as §1
[6] = system: Staphylococcus aureus; experiment: Compound was evaluated in vivo for oral antibacterial activity against Staphylococcus aureus 50774 at a dose of 5E8; how it was run: as §1
[7] = system: Pseudomonas aeruginosa; experiment: Compound was evaluated in vivo for oral antibacterial activity against Pseudomonas aeruginosa 12 at a dose of 4E3; how it was run: as §1

Row | SMILES | MIC [1] [µg/mL] | MIC [2] [µg/mL] | MIC [3] [µg/mL] | ED50 [4] [mg/kg] | ED50 [5] [mg/kg] | ED50 [6] [mg/kg] | ED50 [7] [mg/kg]
1 | CCn1cc(C(=O)O)c(=O)c2cc(F)c(N3CC(OC)C3)nc21 | 3.13 (≈ 9.74 µM) | 6.25 (≈ 19.5 µM) | 0.78 (≈ 2.43 µM) |  |  |  | 
2 | CCn1cc(C(=O)O)c(=O)c2cc(F)c(N3CCC(NC(N)=O)C3)nc21 (centres undefined) | 3.13 (≈ 8.61 µM) | 25 (≈ 68.8 µM) | 6.25 (≈ 17.2 µM) |  |  |  | 
3 | CCn1cc(C(=O)O)c(=O)c2cc(F)c(N3CCC(CNC(C)=O)CC3)nc21 | 1.56 (≈ 4 µM) | 25 (≈ 64 µM) | 0.78 (≈ 2 µM) |  |  |  | 
4 | CCn1cc(C(=O)O)c(=O)c2cc(F)c(N3CCC(Cl)C3)nc21 (centres undefined) | 0.39 (≈ 1.15 µM) | 12.5 (≈ 36.8 µM) | 0.2 (≈ 0.589 µM) |  |  |  | 
5 | C=Cn1cc(C(=O)O)c(=O)c2cc(F)c(N3CCC(NC(C)=O)C3)nc21 (centres undefined) | 0.78 (≈ 2.16 µM) | 12.5 (≈ 34.7 µM) | 1.56 (≈ 4.33 µM) |  |  |  | 
6 | CCn1cc(C(=O)O)c(=O)c2cc(F)c(N3CCC(N)C3)nc21 (centres undefined) [ESAFLOXACIN] | 0.1 (≈ 0.312 µM) | 0.39 (≈ 1.22 µM) | 0.2 (≈ 0.624 µM) | 1.7 |  | 3 | 3.7
7 | CCn1cc(C(=O)O)c(=O)c2cc(F)c(N3CCC(N(C)C(C)=O)C3)nc21 (centres undefined) | 6.25 (≈ 16.6 µM) | 25 (≈ 66.4 µM) | 0.78 (≈ 2.07 µM) |  |  |  | 
8 | CCn1cc(C(=O)O)c(=O)c2cc(F)c(N3CCC(NC(C)=O)C3)nc21 (centres undefined) | 6.25 (≈ 17.2 µM) | 6.25 (≈ 17.2 µM) | 0.78 (≈ 2.15 µM) |  |  |  | 
9 | CC(=O)N(C)C1CCN(c2nc3c(cc2F)c(=O)c(C(=O)O)cn3CCF)C1 (centres undefined) | 1.56 (≈ 3.96 µM) | 25 (≈ 63.4 µM) | 0.39 (≈ 0.989 µM) |  |  |  | 
10 | CCn1cc(C(=O)O)c(=O)c2cc(F)c(N3CCC(NC(=O)C(F)(F)F)C3)nc21 (centres undefined) | 1.56 (≈ 3.75 µM) | 6.25 (≈ 15 µM) | 0.78 (≈ 1.87 µM) |  |  |  | 
11 | NC1CCN(c2nc3c(cc2F)c(=O)c(C(=O)O)cn3CCF)C1 (centres undefined) | 0.1 (≈ 0.296 µM) | 0.39 (≈ 1.15 µM) | 0.39 (≈ 1.15 µM) | 2.8 |  | 4.6 | 6.3
12 | CCn1cc(C(=O)O)c(=O)c2cc(F)c(N3CCC(NN)C3)nc21 (centres undefined) | 1.56 (≈ 4.65 µM) | 12.5 (≈ 37.3 µM) | 0.39 (≈ 1.16 µM) |  |  |  | 
13 | CCn1cc(C(=O)O)c(=O)c2cc(F)c(N3CCNCC3)nc21 [ENOXACIN] | 0.2 (≈ 0.624 µM) | 0.78 (≈ 2.44 µM) | 0.78 (≈ 2.44 µM) | 1.8 |  | 10 | 9
14 | C=Cn1cc(C(=O)O)c(=O)c2cc(F)c(N3CCC(NC=O)C3)nc21 (centres undefined) | 0.39 (≈ 1.13 µM) | 3.13 (≈ 9.04 µM) | 0.78 (≈ 2.25 µM) |  |  |  | 
15 | CCn1cc(C(=O)O)c(=O)c2cc(F)c(N3CC(N)C3)nc21 | 0.1 (≈ 0.326 µM) | 0.78 (≈ 2.55 µM) | 0.78 (≈ 2.55 µM) | 4.1 |  | 8.8 | 12.5
16 | CCn1cc(C(=O)O)c(=O)c2cc(F)c(N3CC(N4CCOCC4)C3)nc21 | 6.25 (≈ 16.6 µM) | 50 (≈ 133 µM) | 1.56 (≈ 4.14 µM) |  |  |  | 
17 | C=Cn1cc(C(=O)O)c(=O)c2cc(F)c(N3CCC(N)C3)nc21 (centres undefined) | 0.025 (≈ 0.0785 µM) | 0.2 (≈ 0.628 µM) | 0.2 (≈ 0.628 µM) | 0.72 |  | 1.6 | 1.6
18 | CCn1cc(C(=O)O)c(=O)c2cc(F)c(N3CCC(O)C3)nc21 (centres undefined) | 0.78 (≈ 2.43 µM) | 0.78 (≈ 2.43 µM) | 0.39 (≈ 1.21 µM) | 6.8 |  | 5.5 | 42

Continued by falling MIC [1], values first:

Row | MIC [1] [µg/mL] | MIC [2] [µg/mL] | MIC [3] [µg/mL] | SMILES | ED50 [4] [mg/kg] | ED50 [5] [mg/kg] | ED50 [6] [mg/kg] | ED50 [7] [mg/kg]
19 | 12.5 (≈ 28.5 µM) | > 100 | 1.56 (≈ 3.56 µM) | CCn1cc(C(=O)O)c(=O)c2cc(F)c(N3CCC(NC(=O)c4ccccc4)CC3)nc21 |  |  |  | 
20 | 12.5 (≈ 34.5 µM) | 50 (≈ 138 µM) | 6.25 (≈ 17.2 µM) | CCn1cc(C(=O)O)c(=O)c2cc(F)c(N3CCCC(C(N)=O)C3)nc21 (centres undefined) |  |  |  | 
21 | 6.25 (≈ 17.2 µM) | > 100 | 25 (≈ 69 µM) | CCCNC1CCN(c2nc3c(cc2F)c(=O)c(C(=O)O)cn3CC)C1 (centres undefined) |  |  |  | 
22 | 6.25 (≈ 15.6 µM) | 100 (≈ 250 µM) | 1.56 (≈ 3.9 µM) | C=Cn1cc(C(=O)O)c(=O)c2cc(F)c(N3CCC(NCC(F)(F)F)C3)nc21 (centres undefined) |  |  |  | 
23 | 3.13 (≈ 9.33 µM) | 25 (≈ 74.6 µM) | 1.56 (≈ 4.65 µM) | CCn1cc(C(=O)O)c(=O)c2cc(F)c(N3CCCC(O)C3)nc21 (centres undefined) |  |  |  | 
24 | 3.13 (≈ 8.36 µM) | 25 (≈ 66.8 µM) | 1.56 (≈ 4.17 µM) | C=Cn1cc(C(=O)O)c(=O)c2cc(F)c(N3CCC(N(C)C(C)=O)C3)nc21 (centres undefined) |  |  |  | 
25 | 3.13 (≈ 9.33 µM) | 25 (≈ 74.6 µM) | 0.78 (≈ 2.33 µM) | CCOC1CN(c2nc3c(cc2F)c(=O)c(C(=O)O)cn3CC)C1 |  |  |  | 
26 | 3.13 (≈ 9.33 µM) | 6.25 (≈ 18.6 µM) | 0.78 (≈ 2.33 µM) | CCn1cc(C(=O)O)c(=O)c2cc(F)c(N3CCC(O)CC3)nc21 |  |  |  | 
27 | 1.56 (≈ 4.1 µM) | 25 (≈ 65.7 µM) | 1.56 (≈ 4.1 µM) | CC(=O)NC1CCN(c2nc3c(cc2F)c(=O)c(C(=O)O)cn3CCF)C1 (centres undefined) |  |  |  | 
28 | 1.56 (≈ 4.64 µM) | 3.13 (≈ 9.31 µM) | 1.56 (≈ 4.64 µM) | CCn1cc(C(=O)O)c(=O)c2cc(F)c(N3CC(N)C(O)C3)nc21 (centres undefined) |  |  |  | 
29 | 1.56 (≈ 3.88 µM) | 50 (≈ 124 µM) | 0.78 (≈ 1.94 µM) | CCn1cc(C(=O)O)c(=O)c2cc(F)c(N3CCC(NCC(F)(F)F)C3)nc21 (centres undefined) |  |  |  | 
30 | 1.56 (≈ 4.47 µM) | 3.13 (≈ 8.96 µM) | 0.39 (≈ 1.12 µM) | CCn1cc(C(=O)O)c(=O)c2cc(F)c(N3CCC(OC=O)C3)nc21 (centres undefined) |  |  |  | 
31 | 1.56 (≈ 4.48 µM) | 12.5 (≈ 35.9 µM) | 0.39 (≈ 1.12 µM) | CCn1cc(C(=O)O)c(=O)c2cc(F)c(N3CCC(CN)CC3)nc21 |  |  |  | 
32 | 0.78 (≈ 2.24 µM) | 3.13 (≈ 8.98 µM) | 0.78 (≈ 2.24 µM) | CCNC1CCN(c2nc3c(cc2F)c(=O)c(C(=O)O)cn3CC)C1 (centres undefined) |  |  |  | 
33 | 0.78 (≈ 2.54 µM) | 3.13 (≈ 10.2 µM) | 0.78 (≈ 2.54 µM) | CCn1cc(C(=O)O)c(=O)c2cc(F)c(N3CC(O)C3)nc21 |  |  |  | 
34 | 0.78 (≈ 2.24 µM) | 3.13 (≈ 8.99 µM) | 0.78 (≈ 2.24 µM) | CCn1cc(C(=O)O)c(=O)c2cc(F)c(N3CCC(NC=O)C3)nc21 (centres undefined) |  |  |  | 
35 | 0.78 (≈ 2.24 µM) | 6.25 (≈ 17.9 µM) | 1.56 (≈ 4.48 µM) | CCn1cc(C(=O)O)c(=O)c2cc(F)c(N3CCC(N(C)C)C3)nc21 (centres undefined) |  |  |  | 
36 | 0.78 (≈ 2.33 µM) | 6.25 (≈ 18.7 µM) | 0.78 (≈ 2.33 µM) | CCn1cc(C(=O)O)c(=O)c2cc(F)c(N3CCCC(N)C3)nc21 (centres undefined) |  |  |  | 
37 | 0.39 (≈ 1.13 µM) | 3.13 (≈ 9.04 µM) | 3.13 (≈ 9.04 µM) | C=Cn1cc(C(=O)O)c(=O)c2cc(F)c(N3CCC(N(C)C)C3)nc21 (centres undefined) |  |  |  | 
38 | 0.2 (≈ 0.546 µM) | 6.25 (≈ 17.1 µM) | 0.78 (≈ 2.13 µM) | CN(C)C1CCN(c2nc3c(cc2F)c(=O)c(C(=O)O)cn3CCF)C1 (centres undefined) |  |  |  | 
39 | 0.2 (≈ 0.598 µM) | 1.56 (≈ 4.67 µM) | 0.2 (≈ 0.598 µM) | CCn1cc(C(=O)O)c(=O)c2cc(F)c(N3CCC(N)CC3)nc21 | 6.3 | 16.2 | > 25 | 
40 | 0.2 (≈ 0.598 µM) | 1.56 (≈ 4.67 µM) | 0.39 (≈ 1.17 µM) | CCn1cc(C(=O)O)c(=O)c2cc(F)c(N3CCC(NC)C3)nc21 (centres undefined) | 1.4 |  | 4.8 | 6.5
41 | 0.2 (≈ 0.568 µM) | 0.78 (≈ 2.21 µM) | 0.78 (≈ 2.21 µM) | CNC1CCN(c2nc3c(cc2F)c(=O)c(C(=O)O)cn3CCF)C1 (centres undefined) | 2.8 |  | 15 | 19.3
42 | 0.1 (≈ 0.329 µM) | 0.39 (≈ 1.28 µM) | 1.56 (≈ 5.13 µM) | C=Cn1cc(C(=O)O)c(=O)c2cc(F)c(N3CC(N)C3)nc21 |  |  |  | 
43 | 0.1 (≈ 0.301 µM) | 0.78 (≈ 2.35 µM) | 0.78 (≈ 2.35 µM) | C=Cn1cc(C(=O)O)c(=O)c2cc(F)c(N3CCC(NC)C3)nc21 (centres undefined) | 2 |  | 1.6 | 3.7
